In ChEMBL document CHEMBL1134344, “Crystal structure of human cyclin-dependent kinase 2 in complex with the adenine-derived inhibitor H717” (J Med Chem, 2001):

Experiments:
[1] = tested on: A549; assay: Inhibition of A549 human lung tumor cell proliferation; type: functional, cell-based
Summary of the method: (§1)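 Tumor cells harvested with trypsin-EDTA, trypan-blue-excluding cells counted, plated and left overnight at 37 °C; drug diluted in culture medium and added for 72 h (three days). Medium then removed, plates frozen at -80 °C ≥30 min, thawed, and CyQUANT-GR in lysis buffer added for 3-5 min at room temperature.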

[2] = target: Cyclin-dependent kinase 2/cyclin E (Homo sapiens, UniProt P24941); assay: Inhibition of cyclic dependent kinase 2 (CDK2)/cyclin E; type: protein-complex assay
[3] = target: Cyclin-dependent kinase 1/cyclin B (Homo sapiens, UniProt P06493); assay: Inhibition of human cyclic dependent kinase 1 (CDK1)/cyclin B; type: protein-complex assay
[4] = tested on: DMS-114; assay: Inhibition of DMS114 human lung tumor cell proliferation; type: functional, cell-based; summary of the method: as §1
[5] = target: Cyclin-dependent kinase 4/cyclin D1 (Homo sapiens, UniProt P11802); assay: Inhibition of cyclic dependent kinase 4 (CDK4)/cyclin D1; type: protein-complex assay
Summary of the method: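 Human CDK4 and cyclin D1 coexpressed in Sf9 cells (baculovirus, MOI 0.1 each, 72 h); 0.1 ng enzyme from clarified lysate. Substrate GST-Rb (0.5 µg) on glutathione-Sepharose beads. ATP 10 µM plus [γ33P]ATP; 30 min at 30 °C. Filtration, TNEN washes, scintillation counting; IC50 from increasing drug concentrations.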

[6] = tested on: DU-145; assay: Inhibition of DU-145 human prostate tumor cell proliferation; type: functional, cell-based; summary of the method: as §1
[7] = tested on: HCT-15; assay: Inhibition of HCT-15 human colon tumor cell proliferation; type: functional, cell-based; summary of the method: as §1
[8] = tested on: HT-29; assay: Inhibition of HT-29 human colon tumor cell proliferation; type: functional, cell-based; summary of the method: as §1
[9] = tested on: MDA-MB-231; assay: Inhibition of MDA-MB-231 human breast tumor cell proliferation; type: functional, cell-based; summary of the method: as §1
[10] = tested on: MCF7; assay: Inhibition of MCF-7 human breast tumor cell proliferation; type: functional, cell-based; summary of the method: as §1
[11] = tested on: PC-3; assay: Inhibition of PC-3 human prostate tumor cell proliferation; type: functional, cell-based; summary of the method: as §1

Sequence of Cyclin-dependent kinase 4/cyclin D1 (P11802 whole entry): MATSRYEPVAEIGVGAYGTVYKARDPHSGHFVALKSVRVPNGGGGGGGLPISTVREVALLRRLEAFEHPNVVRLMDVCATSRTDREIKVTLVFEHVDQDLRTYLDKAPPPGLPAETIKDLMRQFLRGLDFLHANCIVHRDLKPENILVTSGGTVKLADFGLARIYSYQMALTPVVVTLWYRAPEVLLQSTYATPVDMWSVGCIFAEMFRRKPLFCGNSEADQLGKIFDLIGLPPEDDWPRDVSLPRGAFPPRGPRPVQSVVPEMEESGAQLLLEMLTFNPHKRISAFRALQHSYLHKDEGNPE
Sequence of Cyclin-dependent kinase 4/cyclin D1 (P24385 whole entry, further chain): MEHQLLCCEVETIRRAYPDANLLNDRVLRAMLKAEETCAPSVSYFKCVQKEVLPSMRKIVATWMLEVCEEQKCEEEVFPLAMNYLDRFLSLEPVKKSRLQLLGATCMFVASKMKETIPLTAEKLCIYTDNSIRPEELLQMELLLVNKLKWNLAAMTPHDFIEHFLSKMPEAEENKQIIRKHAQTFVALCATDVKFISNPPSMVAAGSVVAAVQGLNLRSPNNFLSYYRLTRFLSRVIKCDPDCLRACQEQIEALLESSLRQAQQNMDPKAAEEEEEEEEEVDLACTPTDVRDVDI

SMILES	IC50 [1]	IC50 [2]	IC50 [3]	IC50 [4]	IC50 [5]	IC50 [6]	IC50 [7]	IC50 [8]	IC50 [9]	IC50 [10]	IC50 [11]
N[C@H]1CC[C@H](Nc2nc(NCc3cccc(I)c3)c3ncn(C4CCCC4)c3n2)CC1	1000 nM	50 nM	226 nM	1000 nM	2000 nM	1600 nM	2.1 µM	1200 nM	1000 nM	600 nM	1400 nM
C[C@H](Nc1nc(N[C@H]2CC[C@H](N)CC2)nc2c1ncn2C1CCCC1)c1ccccc1	6100 nM	720 nM	2000 nM	6600 nM	8800 nM	5600 nM	8.6 µM	5700 nM	5200 nM	3300 nM	3900 nM
N[C@H]1CC[C@H](Nc2nc(NCc3ccccc3)c3ncn(C4CCCC4)c3n2)CC1	–	–	52 nM	–	–	–	–	–	–	–	–
N[C@H]1CC[C@H](Nc2nc(NCC3CC3)c3ncn(C4CCCC4)c3n2)CC1	1600 nM	24 nM	70 nM	1400 nM	780 nM	1300 nM	3.3 µM	2000 nM	1700 nM	1300 nM	600 nM
